Assay results reported in ChEMBL document CHEMBL3774315, “Discovery of new low-molecular-weight p53-Mdmx disruptors and their anti-cancer activities” (Bioorg Med Chem, 2016).
Active and inactive are the calls of the source. The calls are words filed in the database; no cut-off is given here.

How the values were obtained:
[1] = biological target: Tumour suppressor p53/oncoprotein Mdm2 (Homo sapiens, UniProt P04637+Q00987); assay: Inhibition of Flag-tagged p53/GST-tagged Mdm2 (unknown origin) expressed in Escherichia coli BL21 after 1 hr by ELISA microplate reader method
Chain of Tumour suppressor p53/oncoprotein Mdm2 (P04637 whole entry): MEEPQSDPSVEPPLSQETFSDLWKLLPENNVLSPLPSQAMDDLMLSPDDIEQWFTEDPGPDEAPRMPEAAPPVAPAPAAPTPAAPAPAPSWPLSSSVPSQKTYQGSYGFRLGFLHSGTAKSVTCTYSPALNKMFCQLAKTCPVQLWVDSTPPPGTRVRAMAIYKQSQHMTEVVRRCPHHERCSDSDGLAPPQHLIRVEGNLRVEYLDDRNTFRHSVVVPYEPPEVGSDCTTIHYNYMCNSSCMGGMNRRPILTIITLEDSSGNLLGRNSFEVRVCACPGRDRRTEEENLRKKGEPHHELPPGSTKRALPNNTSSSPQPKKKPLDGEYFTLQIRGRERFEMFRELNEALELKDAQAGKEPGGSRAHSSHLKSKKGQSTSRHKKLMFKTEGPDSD
Chain of Tumour suppressor p53/oncoprotein Mdm2 (Q00987 whole entry): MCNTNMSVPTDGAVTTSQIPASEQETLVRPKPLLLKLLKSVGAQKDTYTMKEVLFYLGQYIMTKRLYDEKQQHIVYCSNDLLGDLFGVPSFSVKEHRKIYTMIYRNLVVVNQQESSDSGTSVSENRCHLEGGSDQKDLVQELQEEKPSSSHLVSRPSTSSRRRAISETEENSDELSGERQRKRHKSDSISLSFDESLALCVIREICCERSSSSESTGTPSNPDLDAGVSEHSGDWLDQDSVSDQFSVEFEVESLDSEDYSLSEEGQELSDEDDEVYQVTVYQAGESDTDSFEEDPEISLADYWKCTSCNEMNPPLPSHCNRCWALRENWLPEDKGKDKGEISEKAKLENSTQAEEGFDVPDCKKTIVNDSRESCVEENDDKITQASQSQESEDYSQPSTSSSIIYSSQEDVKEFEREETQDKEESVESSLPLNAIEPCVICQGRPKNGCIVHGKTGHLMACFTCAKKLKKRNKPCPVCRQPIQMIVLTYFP

[2] = test system: HCT-116; assay: Cytotoxicity against human HCT116 cells expressing WT p53 and Mdmx assessed as growth inhibition after 48 hrs by crystal violet staining based spectrophotometry; format: functional, cell-based
Method in brief: (§1)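 Cells seeded at 2 × 10^4 per well and held 24 h at 37 °C in 5% CO2. Serial dilutions (0, 10, 15, 20, 25 or 30 µM) then added for 48 h. Cells stained 15 min with crystal violet (0.75% dye, 0.25% NaCl, 1.75% formaldehyde, 50% EtOH) and read at 600 nm. Viability is expressed as percent of untreated control.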

[3] = test system: MCF7; assay: Cytotoxicity against human MCF7 cells expressing WT p53 and Mdmx assessed as growth inhibition after 48 hrs by crystal violet staining based spectrophotometry; format: functional, cell-based; method in brief: as §1
[4] = biological target: Cellular tumor antigen p53/Peptidyl-prolyl cis-trans isomerase D (Homo sapiens, UniProt P04637+Q08752); assay: Inhibition of Flag-tagged p53/GST-tagged PPID (unknown origin) expressed in Escherichia coli BL21 after 1 hr by ELISA microplate reader method
Chain of Cellular tumor antigen p53/Peptidyl-prolyl cis-trans isomerase D (P04637 whole entry): as the sequence (P04637 whole entry) above
Chain of Cellular tumor antigen p53/Peptidyl-prolyl cis-trans isomerase D (Q08752 whole entry): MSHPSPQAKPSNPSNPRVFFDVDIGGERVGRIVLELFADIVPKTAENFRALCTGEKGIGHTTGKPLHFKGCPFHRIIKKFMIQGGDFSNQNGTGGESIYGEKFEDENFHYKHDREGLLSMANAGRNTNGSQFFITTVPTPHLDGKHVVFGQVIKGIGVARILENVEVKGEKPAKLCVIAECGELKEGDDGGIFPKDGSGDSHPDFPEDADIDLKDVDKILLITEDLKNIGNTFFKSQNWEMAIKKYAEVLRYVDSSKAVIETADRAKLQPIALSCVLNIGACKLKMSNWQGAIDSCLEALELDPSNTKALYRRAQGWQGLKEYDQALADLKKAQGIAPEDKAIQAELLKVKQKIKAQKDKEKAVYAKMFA

[5] = test system: A-431; assay: Cytotoxicity against human A431 cells expressing mutant p53 assessed as growth inhibition after 48 hrs by crystal violet staining based spectrophotometry; format: functional, cell-based; method in brief: as §1
[6] = biological target: Cellular tumor antigen p53/Death-associated protein kinase 1 (Homo sapiens, UniProt P04637+P53355); assay: Inhibition of Flag-tagged p53/GST-tagged DAPK1 (unknown origin) expressed in Escherichia coli BL21 after 1 hr by ELISA microplate reader method
Chain of Cellular tumor antigen p53/Death-associated protein kinase 1 (P04637 whole entry): as the sequence (P04637 whole entry) above
Chain of Cellular tumor antigen p53/Death-associated protein kinase 1 (P53355 whole entry): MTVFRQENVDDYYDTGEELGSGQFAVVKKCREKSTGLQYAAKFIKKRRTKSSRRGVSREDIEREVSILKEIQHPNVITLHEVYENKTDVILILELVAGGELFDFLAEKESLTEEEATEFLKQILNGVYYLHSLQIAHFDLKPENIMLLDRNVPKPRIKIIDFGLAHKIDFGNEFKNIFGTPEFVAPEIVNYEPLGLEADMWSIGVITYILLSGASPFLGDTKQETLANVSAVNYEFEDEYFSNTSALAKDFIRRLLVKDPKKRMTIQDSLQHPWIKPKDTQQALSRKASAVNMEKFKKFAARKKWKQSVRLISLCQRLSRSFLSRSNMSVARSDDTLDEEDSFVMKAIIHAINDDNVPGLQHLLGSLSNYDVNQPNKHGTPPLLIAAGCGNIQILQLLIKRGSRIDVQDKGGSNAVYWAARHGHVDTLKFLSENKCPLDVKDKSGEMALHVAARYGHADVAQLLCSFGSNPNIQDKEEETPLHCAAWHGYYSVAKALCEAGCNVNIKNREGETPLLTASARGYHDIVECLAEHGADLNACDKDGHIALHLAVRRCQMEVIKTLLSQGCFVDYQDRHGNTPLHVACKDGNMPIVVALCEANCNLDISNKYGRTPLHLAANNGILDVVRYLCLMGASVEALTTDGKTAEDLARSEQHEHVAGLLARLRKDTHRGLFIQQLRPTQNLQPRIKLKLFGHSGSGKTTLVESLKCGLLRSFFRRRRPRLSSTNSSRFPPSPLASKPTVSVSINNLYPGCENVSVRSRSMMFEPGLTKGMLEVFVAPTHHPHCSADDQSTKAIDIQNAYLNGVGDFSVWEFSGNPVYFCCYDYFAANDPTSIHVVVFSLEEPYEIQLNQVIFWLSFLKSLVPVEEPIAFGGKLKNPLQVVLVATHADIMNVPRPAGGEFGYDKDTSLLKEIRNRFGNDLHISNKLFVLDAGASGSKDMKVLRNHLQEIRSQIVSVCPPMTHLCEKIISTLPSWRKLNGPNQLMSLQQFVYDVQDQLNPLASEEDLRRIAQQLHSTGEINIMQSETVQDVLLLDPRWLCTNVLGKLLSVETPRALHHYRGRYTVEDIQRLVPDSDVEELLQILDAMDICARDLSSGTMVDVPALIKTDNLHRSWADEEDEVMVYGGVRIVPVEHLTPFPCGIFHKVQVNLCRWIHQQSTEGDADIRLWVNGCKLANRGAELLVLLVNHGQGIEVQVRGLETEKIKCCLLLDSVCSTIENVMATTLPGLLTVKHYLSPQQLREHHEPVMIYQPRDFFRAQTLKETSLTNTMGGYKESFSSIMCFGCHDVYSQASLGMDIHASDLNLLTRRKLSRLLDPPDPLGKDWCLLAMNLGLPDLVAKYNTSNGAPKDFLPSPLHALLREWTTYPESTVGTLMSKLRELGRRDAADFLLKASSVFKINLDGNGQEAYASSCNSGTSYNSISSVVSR

[7] = test system: A-427; assay: Cytotoxicity against human A427 cells expressing WT p53 and Mdmx assessed as growth inhibition after 48 hrs by crystal violet staining based spectrophotometry; format: functional, cell-based; method in brief: as §1
[8] = test system: MDA-MB-468; assay: Cytotoxicity against human MDA-MB-468 cells expressing mutant p53 assessed as growth inhibition after 48 hrs by crystal violet staining based spectrophotometry; format: functional, cell-based; method in brief: as §1
[9] = biological target: Tumour suppressor protein p53/Mdm4 (Homo sapiens, UniProt O15151+P04637); assay: Inhibition of Flag-tagged p53/GST-tagged Mdmx (unknown origin) expressed in Escherichia coli BL21 after 1 hr by ELISA microplate reader method
Chain of Tumour suppressor protein p53/Mdm4 (P04637 whole entry): as the sequence (P04637 whole entry) above
Chain of Tumour suppressor protein p53/Mdm4 (O15151 whole entry): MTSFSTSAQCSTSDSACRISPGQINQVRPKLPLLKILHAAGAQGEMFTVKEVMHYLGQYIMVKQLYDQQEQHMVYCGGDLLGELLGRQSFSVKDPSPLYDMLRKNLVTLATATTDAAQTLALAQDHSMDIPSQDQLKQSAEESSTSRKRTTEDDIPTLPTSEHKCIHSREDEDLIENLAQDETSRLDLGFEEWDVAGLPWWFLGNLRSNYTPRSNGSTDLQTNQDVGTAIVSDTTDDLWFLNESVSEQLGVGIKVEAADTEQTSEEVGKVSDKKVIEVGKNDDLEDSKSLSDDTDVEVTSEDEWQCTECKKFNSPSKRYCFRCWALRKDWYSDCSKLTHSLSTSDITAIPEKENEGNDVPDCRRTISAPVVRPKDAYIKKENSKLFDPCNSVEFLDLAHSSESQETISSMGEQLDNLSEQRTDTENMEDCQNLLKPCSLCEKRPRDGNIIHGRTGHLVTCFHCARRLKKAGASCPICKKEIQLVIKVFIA

[10] = test system: MCF7; assay: Upregulation of p21 in human MCF7 cells after 24 hrs by Western blot analysis; format: functional, cell-based
Method in brief: (§2)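 MCF-7 cells plated at 1.0 × 10^6 per 60-mm dish, grown 24 h, washed and given fresh medium for another 24 h. Treated with compound or 0.1% DMSO for 24 or 48 h. Floating and adherent cells lysed in Tris/NaCl/EDTA/EGTA/NP-40 buffer with Na3VO4, NaF, DTT, PMSF and protease inhibitors. 10 µg protein separated by SDS-PAGE, probed with primary antibodies at 1:1000, detected by ECL chemiluminescence.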

[11] = test system: Mus musculus; assay: Upregulation of p53 protein expression in human HCT116 cells xenografted nude BALB/c mouse tumors at 150 mg/kg/day, po administered every other day until day 38 and measured on day 40 by Western blot analysis; format: functional, organism-based; conditions: HCT-116
Method in brief: (§3)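 Tumors excised at day 40 from orally dosed HCT116-xenograft nude mice, frozen in liquid nitrogen, ground and suspended in lysis buffer, then spun at 15,000 × g at 4 °C. 10 µg protein (measured by BCA) run on SDS-PAGE, blotted to PVDF and probed for p53, Mdm2, p21 and cleaved caspase 3 (1:1000) or full-length caspase 3 (3:1000). ECL detection.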

[12] = test system: Mus musculus; assay: Upregulation of p21 protein expression in human HCT116 cells xenografted nude BALB/c mouse tumors at 150 mg/kg/day, po administered every other day until day 38 and measured on day 40 by Western blot analysis; format: functional, organism-based; conditions: HCT-116; method in brief: as §3
[13] = Antitumor activity against human HCT116 cells xenografted in nude BALB/c mouse assessed as decrease in tumor growth at 100 mg/kg/day, po administered every other day until day 38 and measured on day 40; format: functional; conditions: HCT-116, po
Method in brief: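 Female BALB/c-nu/nu mice, 6 weeks old, given HCT116 cells (1.5 × 10^6 in 100 µL Matrigel) subcutaneously in the back. Once tumours reached 70–143 mm3, drug (2.0 mg/200 µL) or vehicle (0.1% Tween 80, 200 µL) was given orally every other day to day 38. Tumour length/width and body weight were tracked. Result expressed as mean treated tumour volume as % of control mean.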

[14] = test system: MCF7; assay: Upregulation of Mdm2 in human MCF7 cells after 24 hrs by Western blot analysis; format: functional, cell-based; method in brief: as §2
[15] = test system: MCF7; assay: Increase in p53 expression in human MCF7 cells nuclei after 24 hrs by DAPI staining based immunofluorescence microscopy; format: functional, cell-based
Method in brief: (§4)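 Cells seeded at 3.0 × 10^4/mL in chamber slides and grown 24 h, then exposed to 10 µM sample for a further 24 h. Fixed in 3% paraformaldehyde (25 °C, 30 min), permeabilized with 0.05% Triton X-100 and blocked with 3% BSA. Stained with anti-p53 (1:50, overnight, 4 °C) and an Alexa 488 secondary (1:200, 30 min). Nuclei counterstained with DAPI; examined by fluorescence/confocal microscopy.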

[16] = test system: Mus musculus; assay: Induction of apoptosis in human HCT116 cells xenografted nude BALB/c mouse tumors assessed as upregulation of caspase-3 protein expression at 150 mg/kg/day, po administered every other day until day 38 and measured on day 40 by Western blot analysis; format: functional, organism-based; conditions: HCT-116; method in brief: as §3
[17] = Cytotoxicity against human TIG7 cells expressing wild-type p53 assessed as growth inhibition after 48 hrs by crystal violet staining based spectrophotometry; conditions: tig7, 48 h
[18] = test system: Mus musculus; assay: Induction of apoptosis in human HCT116 cells xenografted nude BALB/c mouse tumors at 100 to 150 mg/kg/day, po administered every other day until day 38 and measured on day 40 by TUNEL assay; format: functional, organism-based; conditions: HCT-116
Method in brief: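 Tumor sections from orally dosed HCT116-xenograft nude mice underwent TUNEL staining, performed by an outside service. TUNEL-positive cells were counted as a percentage of all cells over eight fields at ×20 magnification.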

[19] = test system: MCF7; assay: Upregulation of p53 in human MCF7 cells after 24 hrs by Western blot analysis; format: functional, cell-based; method in brief: as §2
[20] = test system: IMR-32; assay: Increase in p53 expression in human IMR32 cells nuclei after 24 hrs by DAPI staining based immunofluorescence microscopy; format: functional, cell-based; method in brief: as §4
[21] = test system: Mus musculus; assay: Toxicity in human HCT116 cells xenografted nude BALB/c mouse assessed as body weight loss at 100 mg/kg/day, po administered every other day until day 38 and measured on day 40; format: organism-based, HCT-116; conditions: in vivo
Method in brief: (§5)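 HCT116 cells (1.5 × 10^6 per 100 µL Matrigel) injected s.c. into the backs of 6-week-old female BALB/c-nu/nu mice. Once tumors reached 70–143 mm3, compound (2.0 or 3.0 mg/200 µL) or vehicle (0.1% Tween 80, 200 µL) was given orally every other day until day 38. n = 6 or 9 treated, 7 control. Tumor length, width and body weight were monitored. Activity is mean treated tumor volume as a percentage of control.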

[22] = test system: Mus musculus; assay: Upregulation of Mdm2 protein expression in human HCT116 cells xenografted nude BALB/c mouse tumors at 150 mg/kg/day, po administered every other day until day 38 and measured on day 40 by Western blot analysis; format: functional, organism-based; conditions: HCT-116; method in brief: as §3
[23] = test system: Mus musculus; assay: Toxicity in human HCT116 cells xenografted nude BALB/c mouse assessed as body weight loss at 150 mg/kg/day, po administered every other day until day 38 and measured on day 40; format: organism-based, HCT-116; conditions: in vivo; method in brief: as §5

| SMILES | IC50 [1] [µM] | IC50 [4] [µM] | IC50 [9] [µM] | IC50 [6] [µM] | also measured |
| --- | --- | --- | --- | --- | --- |
| CC(C)C(=O)Nc1ccccc1O | > 25 | > 25 | > 25 | > 25 | – |
| CC(C)C(=O)Nc1ccccc1SC(=O)C(C)C | 13.1 | > 25 | 1.5 | > 25 | Activity [10]: Dose-dependent effect; Activity [11]: Active; Activity [12]: Active; T/C % at 100 mg/kg/day [13]: 49%; growth inhibition (GI) [2]: Dose-dependent effect; growth inhibition (GI) [3]: Dose-dependent effect; Activity [14]: Dose-dependent effect; growth inhibition (GI) [5]: Active; Activity [15]: Active; Activity [16]: Active; Activity [17]: Toxic; Activity [18]: Dose-dependent effect; Activity [19]: Dose-dependent effect; Activity [20]: Active; growth inhibition (GI) [7]: Dose-dependent effect; growth inhibition (GI) [8]: Active; Activity [21]: Non-toxic; Activity [22]: Active; Activity [23]: Non-toxic |
| COc1ccc(C2=N[C@@H](c3ccc(Cl)cc3)[C@@H](c3ccc(Cl)cc3)N2C(=O)N2CCNC(=O)C2)c(OC(C)C)c1 | – | – | – | – | Activity [10]: Active; Activity [14]: Active; Activity [15]: Active; Activity [19]: Active; Activity [20]: Active |
| O=C(Nc1ccccc1S)c1ccccc1 | > 25 | > 25 | 7.2 | > 25 | – |

Continued, in another order:

| IC50 [1] [µM] | IC50 [4] [µM] | IC50 [9] [µM] | SMILES | IC50 [6] [µM] | also measured |
| --- | --- | --- | --- | --- | --- |
| > 25 | > 25 | 6.3 | CC(C)C(=O)Nc1ccccc1S | > 25 | growth inhibition (GI) [2]: Active; growth inhibition (GI) [3]: Active; growth inhibition (GI) [5]: Active; growth inhibition (GI) [7]: Active; growth inhibition (GI) [8]: Active |
| 14.6 | > 25 | 4.6 | CC(C)C(=O)Sc1ccccc1NC(=O)c1ccccc1 | > 25 | – |
| 15.3 | > 25 | 8.9 | O=C(Nc1ccccc1S)c1ccc(Cl)nc1 | > 25 | – |
| > 25 | > 25 | > 25 | CC(C)C(=O)Nc1ccccc1OC(=O)C(C)C | > 25 | – |
| > 25 | > 25 | > 25 | CCCCCCCC(=O)Nc1ccccc1S | > 25 | – |
| 18.4 | > 25 | 3.4 | O=C(Nc1ccccc1S)c1ccc(Cl)cc1 | > 25 | – |
